The values below come from ChEMBL document CHEMBL1921780, “Novel 3-nitro-1H-1,2,4-triazole-based aliphatic and aromatic amines as anti-chagasic agents” (J Med Chem, 2011).

In data set [1] the test system is Trypanosoma brucei rhodesiense. Nature of the data set: Antitrypanosomal activity against blood stream form of Trypanosoma brucei rhodesiense STIB 900 […] after 72 hrs by alamar blue assay. It counts as functional, organism-based. To be noted: STIB 900, 72 h.
In the next data set the test system is L6. In words: Cytotoxicity against rat L6 cells after 72 hrs by alamar blue assay. It is filed as cell-based. To be noted: L6, 72 h. A digest of the protocol:
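Run in 96-well plates with a compound dose series. T. cruzi was tested as amastigotes inside infected L6 rat skeletal myoblasts. Uninfected L6 cells were used for cytotoxicity. IC50 was obtained by linear regression from sigmoidal dose–inhibition curves.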
For orientation: Alamar Blue is a resazurin reagent that responds to reducing activity.

Data set [2] is described as follows: Selectivity index, ratio of IC50 for rat L6 cells to IC50 for Trypanosoma brucei rhodesiense STIB 900. To be noted: L6 cells versus Trypanosoma brucei rhodesiense STIB 900, read-out: Ratio IC50. It counts as toxicity, cell-based. A digest of the protocol:
(§1)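 Selectivity index is the L6 myoblast IC50 divided by the IC50 for each parasite. L. donovani was tested as axenic amastigotes. Both IC50s came from 96-well dose-response screens fitted by linear regression of sigmoidal curves.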

Data set [3] in a line: Selectivity index, ratio of IC50 for rat L6 cells to IC50 for Trypanosoma cruzi Tulahuen C4. To be noted: L6 cells versus Trypanosoma cruzi Tulahuen C4, read-out: Ratio IC50. It is filed as toxicity, cell-based. A digest of the protocol:
as §1

A short description of data set [4]: Selectivity index, ratio of IC50 for rat L6 cells to IC50 for Leishmania donovani MHOM-ET-67/L82. It is filed as toxicity, cell-based. To be noted: L6 cells versus Leishmania donovani MHOM-ET-67/L82, read-out: Ratio IC50. A digest of the protocol:
as §1

Data set [5] deals with Trypanosoma cruzi. Nature of the data set: Ratio of benznidazole IC50 to compound IC50 for Trypanosoma cruzi Tulahuen C4 infected in rat L6 cells after 72 hrs by alamar blue assay. It is filed as functional.
A short description of data set [6]: Dissociation constant, pKa of the compound. It counts as physicochemical.
The test system of data set [7] is Trypanosoma brucei brucei. In words: Antitrypanosomal activity against blood-stream Trypanosoma brucei brucei after 3 days by alamar blue assay. To be noted: 72 h. It counts as functional, organism-based. A digest of the protocol: (§2)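 Bloodstream-form parasites seeded at 1 × 10^3 per ml in growth medium with a range of nitrotriazole or nifurtimox concentrations, no tetracycline. Incubated 3 days at 37 °C, then Alamar blue added for a further 16 h. IC50 taken from culture cell density.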

In data set [8] the test system is Trypanosoma brucei brucei. In words: Antitrypanosomal activity against blood-stream Trypanosoma brucei brucei expressing type 1 nitroreductase after 3 days by alamar blue assay in absence of tetracycline. It counts as functional, organism-based. To be noted: 72 h. A digest of the protocol:
as §2

Data set [9] concerns Trypanosoma brucei brucei. Nature of the data set: Antitrypanosomal activity against tetracycline-induced blood-stream Trypanosoma brucei brucei overexpressing type 1 nitroreductase after 3 days by alamar blue assay. It is filed as functional, organism-based. To be noted: 72 h. A digest of the protocol: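 Bloodstream-form parasites carrying inducible TbNTR, with expression induced by tetracycline (1 μg/mL). Seeded at 1 × 10^3 per ml with a range of nitrotriazole or nifurtimox concentrations. Incubated 3 days at 37 °C, then Alamar blue added for 16 h. IC50 taken from cell density.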

The test system of data set [10] is Trypanosoma brucei brucei. Nature of the data set: Ratio of IC50 for blood-stream Trypanosoma brucei brucei expressing type 1 nitroreductase in the absence of tetracycline to IC50 for tetracycline-induced blood-stream Trypanosoma brucei brucei overexpressing type 1 nitroreductase. It counts as functional. A digest of the protocol:
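Each culture seeded at 1 × 10^3 per ml, given compound for 3 days at 37 °C, then Alamar blue added for 16 h. IC50 taken from cell density, and the ratio is uninduced over induced.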

For another data set, the system named is Salmonella typhimurium. In words: Induction of mutagenesis in Salmonella Typhimurium by Ames test. It is filed as toxicity, organism-based. To be noted: salmonella enterica subsp. enterica serovar typhimurium.
The subject of another data set is Leishmania donovani. In words: Antileishmanial activity against Leishmania donovani MHOM-ET-67/L82 axenic amastigotes after 72 hrs by alamar blue assay. To be noted: MHOM-ET-67/L82, 72 h.
The test system of data set [11] is Trypanosoma cruzi. Nature of the data set: Antitrypanosomal activity against amastigotes of Trypanosoma cruzi Tulahuen C4 infected in rat L6 cells after 72 hrs by alamar blue assay. To be noted: Tulahuen C4, L6, 72 h.
The test system of data set [12] is Trypanosoma cruzi. Nature of the data set: Antitrypanosomal activity against amastigote form of Trypanosoma cruzi Tulahuen C4 infected in rat L6 cells after 72 hrs by alamar blue assay. To be noted: Tulahuen C4, L6, 72 h.

Broadly, the IC50 is the point on the concentration scale where inhibition reaches its midpoint. A low value points to greater potency. For orientation: pKa means the pH at which an ionisable group is half protonated. As for `Cl.O=[N+]([O-])c1ncn(CCCNCc2cc(C(F)(F)F)cc(C(F)(F)F)c2)n1`, the IC50 in data set [1] came out at 7.84 µM; in the data set with L6, 138 µM; in data set [7], 7.83 µM; in data set [8] it was 11.1 µM; in [9], 0.76 µM; in the data set with Leishmania donovani, 11.1 µM. In the data set on Trypanosoma cruzi [11], this compound registered a half-maximal inhibitory concentration (IC50) of 0.169 µM. Besides, the results for the selectivity ratio in data set [2], in data set [3] and in data set [4] were 18, 816 and 12, respectively. The results for the “Ratio IC50” value (in the data set on Trypanosoma cruzi [5]; in data set [10]) were 8 and 14, respectively. This compound showed a pKa in data set [6] of 9.44. Moreover, the Activity entry in the data set with Salmonella typhimurium is given as “Non-toxic”.
In the case of `O=C(Cn1ccnc1[N+](=O)[O-])NCc1ccccc1` [BENZNIDAZOLE], the “Ratio IC50” value in the data set on Trypanosoma cruzi [5] stood at 1. In the data set on Trypanosoma cruzi [12], this compound yielded an IC50 of 1.35 µM.
